Reference: ChEMBL document CHEMBL1909507, “Substituted phenyl 4-(2-oxoimidazolidin-1-yl)benzenesulfonamides as antimitotics. Antiproliferative, antiangiogenic and antitumoral activity, and quantitative structure-activity relationships” (Eur J Med Chem, 2011)
The source made the active and inactive calls. The calls are words filed in the database; no cut-off is given here.

Key:
[1] = test system: HT-1080; experiment: Antiproliferative activity against human HT1080 after 48 hrs by SRB assay; type: functional, cell-based; settings: HT-1080, 48 h
Procedure, shortened: (§1)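 Adherent cells were seeded per line (e.g. HT-29 5000, M21 3500, MCF7 7500, CHO and CHO-VV 3-2 and CHO-TAX 5-6 1000 cells/well) and grown 24 h at 37 °C, 5% CO₂. DMSO-solubilized drug was diluted in medium and added at 1000–0.98 nM for 48 h. Cells were fixed with cold 10% TCA and stained with 0.1% sulforhodamine B, with absorbance read at 530–565 nm.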

[2] = test system: M21; experiment: Antiproliferative activity against human M21 cells after 48 hrs by SRB assay; type: functional, cell-based; settings: M21, 48 h; procedure, shortened: as §1
[3] = test system: MDA-MB-231; experiment: Displacement of N,N'-ethylenebis(iodoacetamide) from beta-tubulin colchicine-binding site in human MDA-MB-231 cells at 1000 times IC50 preincubated for 2 hrs before N,N'-ethylenebis(iodoacetamide) addition measured after 1.5 hrs by chemiluminescence assay; type: cell-based
Procedure, shortened: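 EBI (100, final) was added for 1.5 h at 37 °C with drug present; control was 0.5% DMSO. Sonicated lysates (20 µg protein) were run on 10% SDS-PAGE and blotted with anti-β-tubulin TUB 2.1. The β-tubulin–EBI adduct was scored by ECL.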

[4] = test system: DU-145; experiment: Antiproliferative activity against human DU145 after 48 hrs by SRB assay; type: functional, cell-based; settings: DU-145, 48 h
[5] = test system: MCF7; experiment: Antiproliferative activity against human MCF7 cells after 48 hrs by SRB assay; type: functional, cell-based; settings: MCF7, 48 h; procedure, shortened: as §1
[6] = test system: CCRF-CEM; experiment: Antiproliferative activity against human CEM after 48 hrs by SRB assay; type: functional, cell-based
[7] = test system: CHO-TAX 5-6; experiment: Ratio of IC50 for paclitaxel-resistant CHO-TAX 5-6 cells to IC50 for CHO cells; type: functional, Cricetulus griseus
Procedure, shortened: (§2)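 Each ratio is the IC50 in the resistant line divided by the IC50 in its parental line (CHO for CHO-TAX 5-6 and CHO-VV 3-2; CEM for CEM-VLB).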

[8] = test system: SK-OV-3; experiment: Antiproliferative activity against human SKOV3 after 48 hrs by SRB assay; type: functional, cell-based; settings: SK-OV-3, 48 h; procedure, shortened: as §1
[9] = Antiproliferative activity against mouse B16F0 after 48 hrs by SRB assay
[10] = test system: M21; experiment: Cell cycle arrest in human M21 cells assessed as accumulation at G0/G1 phase at 5 times IC50 after 24 hrs using propidium iodide staining by flow cytometric analysis (reference value: 61%); type: functional
Procedure, shortened: (§3)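 Cells were trypsinized, fixed in ice-cold ethanol, treated with RNase, and stained with propidium iodide (1 mg/mL stock) for 1 h on ice. Cell-cycle distribution was measured by flow cytometry.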

[11] = Antiproliferative activity against human multidrug-resistant CEM/VLB cells after 48 hrs by SRB assay; type: functional
[12] = test system: M21; experiment: Cell cycle arrest in human M21 cells assessed as accumulation at S phase at 5 times IC50 after 24 hrs using propidium iodide staining by flow cytometric analysis (reference value: 30%); type: functional; procedure, shortened: as §3
[13] = test system: HT-1080; experiment: Antitumor activity against human HT1080 cells xenografted in chicken chorioallantoic membrane assessed as inhibition of tumor growth at 3 ug, iv measured on day 17 by CAM assay; type: functional
Procedure, shortened: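 Fertilized chicken eggs were incubated 10 days, then 3.5 × 10⁵ HT-1080 cells/egg were applied to the exposed chorioallantoic membrane. On day 11, drug was given iv in DMSO diluted in excipient (ethanol:cremophor:PBS 6.25:6.25:87.5). Read-out was tumor wet weight as % of untreated eggs, plus chick mortality. Data were pooled from two independent experiments of 10–12 eggs each.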

[14] = test system: CCRF-CEM; experiment: Ratio of IC50 for human multidrug-resistant CEM/VLB cells to IC50 for human CEM cells; type: functional; procedure, shortened: as §2
[15] = test system: CHO-VV 3-2; experiment: Antiproliferative activity against colchicine and vinblastine-resistant CHO-VV 3-2 cells after 48 hrs by SRB assay; type: functional, cell-based; settings: Cricetulus griseus, CHO-VV 3-2, 48 h; procedure, shortened: as §1
[16] = Antiproliferative activity against mouse P388D1 after 48 hrs by SRB assay; settings: P388D1, 48 h
[17] = test system: M21; experiment: Cell cycle arrest in human M21 cells assessed as accumulation at G2/M phase at 5 times IC50 after 24 hrs using propidium iodide staining by flow cytometric analysis (reference value: 9%); type: functional; procedure, shortened: as §3
[18] = test system: CHO; experiment: Antiproliferative activity against Chinese hamster CHO after 48 hrs by SRB assay; settings: Cricetulus griseus
[19] = test system: HT-29; experiment: Antiproliferative activity against human HT-29 cells after 48 hrs by SRB assay; type: functional, cell-based; settings: HT-29, 48 h; procedure, shortened: as §1
[20] = Toxicity against fertilized chicken embryo assessed as mortality at 3 ug, iv by CAM assay; type: organism-based, Gallus gallus; settings: in vivo, read-out: Activity
Procedure, shortened: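 HT-1080 fibrosarcoma cells (3.5 × 10⁵ cells/egg) grafted onto the chorioallantoic membrane of fertilized chicken eggs (10 days preincubation). On day 11, drug in DMSO diluted into excipient (ethanol:cremophor:PBS 6.25:6.25:87.5) given iv at 3 µg per egg. Chick mortality recorded over 7-day tumor growth period. Untreated eggs as negative controls and for normalization. Cumulative results from two independent experiments, 10–12 eggs each.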

[21] = test system: M21; experiment: Disruption of cytoskeleton microtubule structure of human M21 cells at 5 times IC50 after 16 hrs by indirect immunofluorescence assay; type: functional, cell-based
Procedure, shortened: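 Cells were fixed in 3.7% formaldehyde, permeabilized with saponin, and stained with anti-β-tubulin TUB 2.1, Alexa-488 anti-mouse secondary and DAPI. Fluorescence microscopy was used for imaging.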

[22] = test system: K562; experiment: Antiproliferative activity against human K562 after 48 hrs by SRB assay; type: functional, cell-based; settings: K562, 48 h
[23] = test system: MDA-MB-231; experiment: Antiproliferative activity against human MDA-MB-231 after 48 hrs by SRB assay; type: functional, cell-based; settings: MDA-MB-231, 48 h
[24] = test system: L1210; experiment: Antiproliferative activity against mouse L1210 after 48 hrs by SRB assay; type: functional, cell-based; settings: L1210, 48 h
[25] = test system: CHO-TAX 5-6; experiment: Antiproliferative activity against paclitaxel-resistant CHO-TAX 5-6 cells after 48 hrs by SRB assay; type: functional, cell-based; settings: Cricetulus griseus, CHO-TAX 5-6, 48 h; procedure, shortened: as §1
[26] = test system: CHO-VV 3-2; experiment: Ratio of IC50 for colchicine and vinblastine-resistant CHO-VV 3-2 cells to IC50 for CHO cells; type: functional, Cricetulus griseus; procedure, shortened: as §2

Compound	IC50 [1] [nM]	IC50 [2] [nM]	Activity [3]	IC50 [4] [nM]	IC50 [5] [nM]	IC50 [6] [nM]	Ratio IC50 [7]	IC50 [8] [nM]	IC50 [9] [nM]	Activity [10] [%]	IC50 [11] [nM]	Activity [12] [%]	Ratio IC50 [14]	IC50 [15] [nM]	IC50 [16] [nM]	Activity [17] [%]	IC50 [18] [nM]	IC50 [19] [nM]	mortality [20] [%]	Activity [21]	further results
O=C1NCCN1c1ccc(S(=O)(=O)Nc2cccc(Cl)c2)cc1	68	25	Active	230	79	77	0.6	70	190	5	170	33	2.2	150	78	62	96	55	8	Active	inhibition [13]: inactive; IC50 [22]: 69 nM; IC50 [23]: 200 nM; IC50 [24]: 77 nM; IC50 [25]: 58 nM; Ratio IC50 [26]: 1.6
Cc1cccc(NS(=O)(=O)c2ccc(N3CCNC3=O)cc2)c1	210	69	Active	580	190	200	0.65	200	290	1	370	16	1.9	280	250	83	230	110	8	Active	inhibition [13]: inactive; IC50 [22]: 200 nM; IC50 [23]: 1270 nM; IC50 [24]: 180 nM; IC50 [25]: 150 nM; Ratio IC50 [26]: 1.2
COc1cccc(NS(=O)(=O)c2ccc(N3CCNC3=O)cc2)c1	200	65	Active	650	120	260	0.61	240	370	10	700	29	2.7	450	250	61	330	120	16	Active	growth inhibition (GI) [13]: 41%; IC50 [22]: 230 nM; IC50 [23]: 730 nM; IC50 [24]: 240 nM; IC50 [25]: 200 nM; Ratio IC50 [26]: 1.4
